Assay [1] addresses T1, Estrogen receptor (Rattus norvegicus) (UniProt P06211+Q62986). As to the kind of experiment: Relative binding affinity (RBA) for estrogen receptor in rat uterine cytosol at OC relative to Estradiol. The note with it: Uterus. In outline:
(§1)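 Uterine cytosol from immature female Holtzman rats (21–25 days old), stored in liquid nitrogen. Competition assay with varying concentrations of unlabeled competitor against [³H]estradiol, incubated at 0–4 °C for 1–2 h. RBA is reported relative to estradiol (RBA = 100).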

Assay [2] addresses T2, Estrogen receptor (Ovis aries) (UniProt P49885+Q9TU15). As to the kind of experiment: Relative binding affinity (RBA) for estrogen receptor of lamb uterine cytosol at OC relative to Estradiol. It is filed as protein assay. A digest of the protocol:
(§2)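 Competitive estrogen receptor binding in lamb uterine cytosol, with estradiol as the standard ligand (RBA = 100). Incubation was at 0–4 °C for 1–2 h.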

Assay [3] concerns the target T1, Estrogen receptor (Rattus norvegicus). In words: Relative binding affinity (RBA) for estrogen receptor of rat uterine cytosol at 25 degree C relative to Estradiol. In kind it is protein assay. In outline:
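Cytosol source is the uterus of immature female Holtzman rats (21–25 days old), kept in liquid nitrogen. Graded concentrations of unlabeled ligand compete with [³H]estradiol during an 18 h incubation at 25 °C. RBA is expressed against estradiol set at 100.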

Assay [4] concerns the target T2, Estrogen receptor (Ovis aries). As to the kind of experiment: Relative binding affinity (RBA) for estrogen receptor in lamb uterine cytosol at OC relative to Estradiol. It is filed as protein assay. The note with it: Uterus. A digest of the protocol: as §2
Assay [5] addresses T1, Estrogen receptor (Rattus norvegicus). In words: Relative binding affinity (RBA) for estrogen receptor of rat uterine cytosol at OC relative to Estradiol. In kind it is protein assay. In outline:
as §1

For `C[C@]12CC[C@@H]3c4ccc(O)cc4CC[C@H]3[C@@H]1CC[C@@]2(O)/C=C\Cl`, the figures for the relative binding affinity (RBA) in assay [1] and in assay [2] were 102 and 115, respectively. In addition, the RBA in assay [3] worked out at 89.
For `C[C@]12CC[C@@H]3c4ccc(O)cc4CC[C@H]3[C@@H]1CC[C@@]2(O)/C=C/Cl`, the results for the relative binding affinity (RBA) in assay [4] and in assay [5] were 74 and 126, respectively. This compound also displayed an RBA in assay [3] of 199.
In assay [3], `C[C@]12CC[C@@H]3c4ccc(O)cc4CC[C@H]3[C@@H]1CC[C@@]2(O)/C=C\I` had an RBA of 62. The compound also displayed a relative binding affinity (RBA) in assay [5] of 77.
Regarding `C[C@]12CC[C@@H]3c4ccc(O)cc4CC[C@H]3[C@@H]1CC[C@@]2(O)/C=C/Br`, the relative binding affinity (RBA) turned out to be 117 in assay [4] and 195 in assay [5]. The compound also registered an RBA in assay [3] of 661.
In assay [3], `C[C@]12CC[C@@H]3c4ccc(O)cc4CC[C@H]3[C@@H]1CC[C@@]2(O)/C=C/I` came in with an RBA of 776. This compound also registered a relative binding affinity (RBA) in assay [5] of 202.
In the case of `C[C@]12CC[C@@H]3c4ccc(O)cc4CC[C@H]3[C@@H]1CC[C@@]2(O)/C=C\Br`, the figures for the relative binding affinity (RBA) in assay [1] and in assay [2] were 78 and 71, respectively. Besides, the RBA in assay [3] was found to be 56.

The values above are taken from ChEMBL document CHEMBL1125200, “Structure-activity relationships of estrogenic ligands: synthesis and evaluation of (17 alpha, 20E)- and (17 alpha, 20Z)-21-halo-19-norpregna-1,3,5(10),20-tetraene-3,17 beta-diols” (J Med Chem, 1991).
